Measurements reported in ChEMBL document CHEMBL2429730, “C23 steroids from the venom of Bufo bufo gargarizans” (J Nat Prod, 2013).
The source made the active and inactive calls. The calls are words filed in the database; no cut-off is given here.

Legend:
Sus scrofa = organism: Sus scrofa; experiment: Inhibition of Na(+)/K(+) ATPase in pig cerebral cortex assessed as release of inorganic phosphate at 50 uM after 15 mins by colorimetric method; assay type: tissue-based
[1] = Cytotoxicity against KM mouse splenic lymphocytes; settings: Splenic lymphocyte
A549 = experiment: Cytotoxicity against human A549 cells after 24 hrs by MTT assay; assay type: functional, cell-based; settings: A549, 24 h
HepG2 = experiment: Cytotoxicity against human HepG2 cells after 24 hrs by MTT assay; assay type: functional, cell-based; settings: HepG2, 24 h
[2] = Cytotoxicity against KM mouse splenic lymphocytes assessed as cell viability at 5 uM; set-up: species or system Splenic lymphocyte; settings: read-out: Activity
Procedure, shortened: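 Spleens from KM mice were homogenized in PBS and centrifuged. The pellet was red-cell-lysed for 5 min (Tris-base 2.6 g/L, NH4Cl 7.47 g/L, pH 7.2), then passed through a 300-mesh sieve. The resulting lymphocytes were tested by MTT assay, and survival rate was scored at 5 μM.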

[3] = Inhibition of Na(+)/K(+) ATPase in pig cerebral cortex assessed as release of inorganic phosphate after 15 mins by colorimetric method

| inhibition (Sus scrofa) | Compound | IC50 [1] | IC50 (A549) | IC50 (HepG2) | viability at 5 µM [2] | IC50 [3] |
| --- | --- | --- | --- | --- | --- | --- |
| inactive | COC(=O)CCC(=O)C1=CC=C2[C@@H]3CC[C@@H]4C[C@@H](O)CC[C@]4(C)[C@H]3CC[C@]12C | > 100 µM | > 100 µM | > 100 µM | – | – |
| – | CC(=O)O[C@H]1C[C@]2(O)[C@@H]3CC[C@@H]4C[C@@H](O)CC[C@]4(C)[C@H]3CC[C@]2(C)[C@H]1c1ccc(=O)oc1 [BUFOTALIN] | – | 0.9 µM | 0.5 µM | 100% | – |
| inactive | C=CC1=CO[C@]23CC[C@H]1[C@@]2(C)CC[C@H]1[C@H]3CC[C@]2(O)C[C@@H](O)CC[C@]12C | 79.4 µM | > 100 µM | 68.7 µM | – | – |
| – | CC(=O)O[C@H]1[C@H]2O[C@]23[C@@H]2CC[C@@H]4C[C@@H](O)CC[C@]4(C)[C@H]2CC[C@]3(C)[C@H]1c1ccc(=O)oc1 [CINOBUFAGIN] | – | 6.5 µM | 5.5 µM | 100% | – |
| – | C[C@]12CC[C@H](O)C[C@H]1CC[C@@H]1[C@@H]2CC[C@]2(C)[C@@H](c3ccc(=O)oc3)C[C@H]3O[C@]132 [BUFOGENIN] | > 100 µM | > 100 µM | 43.3 µM | – | – |
| – | C[C@]12CC[C@H](O)C[C@H]1CC[C@@H]1[C@@H]2CC[C@]2(C)[C@@H](c3ccc(=O)oc3)CC[C@]12O [BUFALIN] | – | 0.6 µM | 0.6 µM | 100% | 0.011 µM |
| – | C[C@@H]1O[C@@]12[C@@H]1O[C@@H]3C[C@H]2[C@@]2(C)CC[C@H]4[C@@H](CC[C@@H]5C[C@@H](O)CC[C@@]54C)[C@@]32O1 | > 100 µM | > 100 µM | > 100 µM | – | – |
| – | C=CC1=CO[C@]23C[C@H](OC(C)=O)[C@H]1[C@@]2(C)CC[C@H]1[C@H]3CC[C@@H]2C[C@@H](O)CC[C@@]21C | > 100 µM | > 100 µM | 64.8 µM | – | – |
| – | COc1cccc2c1C(=O)c1c(O)c3c(c(O)c1C2=O)C[C@@](O)(C(=O)CO)C[C@@H]3O[C@H]1C[C@H](N)[C@H](O)[C@H](C)O1 [DOXORUBICIN] | – | 0.1 µM | – | – | – |
| – | C/C=C(\C=O)[C@H]1[C@@H](OC(C)=O)[C@H]2O[C@]23[C@@H]2CC[C@@H]4C[C@@H](O)CC[C@]4(C)[C@H]2CC[C@]13C | > 100 µM | 45.6 µM | > 26.8 µM | – | – |
| – | C[C@]12CC[C@H](O)C[C@@]1(O)CC[C@@H]1[C@@H]2CC[C@]2(C)[C@@H](c3ccc(=O)oc3)CC[C@]12O [TELOCINOBUFAGIN] | – | 3 µM | 2.4 µM | 100% | – |
